No end group written: not given here.

The target in the assay is HLA-B*3501 (Homo sapiens, UniProt P01889, A329T/A93T/A95T/C349S/D201E/D98Y/E176V/E187L/E204Q/E69T/I218V/K202T/L119I/Q94N/R155S/R180L/S121R/S35A/S48A/T118I/V127L/V306I/V36M/Y140S/Y91F). The assay is classed as binding. The procedure, abridged: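 Human 721.221 cells expressing HLA-B*3501 were stripped of bound peptides with mild acid (pH 3.2). They were incubated overnight at 4°C with fluorescein-labelled reference peptide LPSC(FL)ADVEF (250 nM fixed) plus competitor peptides (>80% HPLC purity) from 50 to 0.09 μM. After washing, bound labelled peptide was measured by flow cytometry. IC50 (50% inhibition of reference binding) was taken from exponential regression curves.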
For orientation: IC50 means the concentration needed to halve the response being measured. In turn, LPAVVGASPGEQEY [LPAVVGASPGEQEY] yielded an IC50 of 1.3 µM.
As for LPAVVGLSAGEQEY [LPAVVGLSAGEQEY], the half-inhibitory concentration (IC50) is 1.1 µM.
On to `CC(C)C[C@H](NC(=O)CNC(=O)[C@@H](NC(=O)[C@@H](NC(=O)[C@H](C)NC(=O)[C@@H]1CCCN1C(=O)[C@@H](N)CC(C)C)C(C)C)C(C)C)C(=O)N[C@@H](CO)C(=O)N1CCC[C@H]1C(=O)NCC(=O)N[C@@H](CCC(=O)O)C(=O)N[C@@H](CCC(N)=O)C(=O)N[C@@H](CCC(=O)O)C(=O)N[C@@H](Cc1ccc(O)cc1)C(=O)O` [LPAVVGLSPGEQEY], for which the half-maximal inhibitory concentration (IC50) was determined as 3.1 µM.
Regarding LAAVVGLSPGEQEY [LAAVVGLSPGEQEY], the IC50 is 2.6 µM.
Consider LMAVVGLSPGEQEY [LMAVVGLSPGEQEY], for which the 50% inhibitory concentration (IC50) came out at 6.5 µM.
With LGAVVGLSPGEQEY [LGAVVGLSPGEQEY], half-maximal inhibition (IC50) required 17.4 µM.
The compound LWAVVGLSPGEQEY [LWAVVGLSPGEQEY] yielded an IC50 of 4.7 µM.
Compound APAVVGLSPGEQEY [APAVVGLSPGEQEY] registered a half-inhibitory concentration (IC50) of 2.8 µM.
Take LAAVVGLSAGEQEY [LAAVVGLSAGEQEY]: the IC50 is 1.7 µM.
In turn, “FPSDSWCYF [FPSDSWCYF, reference compound]” came in with a concentration for half-maximal inhibition (IC50) of 4.1 µM.

For the origin of these results see PMC2193327 (The Journal of Experimental Medicine, 2001).
